Laboratory results from ChEMBL document CHEMBL1126720 (J Med Chem, 1993).
pIC50: −log10 of the molar value.

Columns and labels:
[1] = Growth inhibition against CHO-derived cell line AA8; format: functional, cell-based, Cricetulus griseus
How it was run: (§1)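 Log-phase AA8 (200 viable cells/well) or UV4 (300 viable cells/well) cells with 5000 lethally irradiated AA8 feeder cells per well, in α-MEM with 10% heat-inactivated fetal calf serum. Cell mass read after 72-78 h by methylene blue protein staining and absorbance. IC50 = concentration reducing cell mass to 50% of the mean of 8 same-plate controls; means of at least 3 determinations ± SEM. Hypersensitivity factor = aerobic IC50(AA8)/IC50(UV4).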

[2] = Hypersensitivity factor is the ratio of IC50(AA8) to IC50(UV4) under aerobic conditions; format: functional; how it was run: as §1
UV4 = test: (§2) Cytotoxicity was measured for 90% kill in UV4 cells under aerobic conditions; format: functional; settings: Cricetulus griseus
How it was run: (§3)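 Clonogenic assay in magnetically stirred 10-mL suspensions of late log-phase UV4 cells at 2×10^6 cells/mL, 37 °C, continuously gassed with 5% CO2 in air or N2; samples removed periodically across a range of drug concentrations. CT10 (concentration × time for 10% survival) taken from survival curves; hypoxic selectivity = ratio of aerobic to hypoxic CT10.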

[3] = Ratio of aerobic CT10 to that of hypoxic CT10; format: functional; how it was run: as §3
[4] = Growth inhibition against CHO-derived cell line AA8 (Non toxic at solubility limit) [RB6145 used as positive control]; format: functional, cell-based, Cricetulus griseus; how it was run: as §1
[5] = as §2; format: functional, Cricetulus griseus; how it was run: as §3
[6] = Ratio of aerobic CT10 to that of hypoxic CT10 (for a 1-h exposure); format: functional; how it was run: as §3
[7] = Hypersensitivity factor is the ratio of IC50(AA8) to IC50(UV4) under aerobic conditions; ND = Nontoxic at the solubility level; format: functional; how it was run: as §1
[8] = Cricetulus griseus, CHO-derived

Bis (2,4-pentanedionato) (N,N'-bis(2-chloroethyl)ethylenediamine)cobalt(III) Percholate [listing 1 of 2 here]
pIC50 ([1]; cho-derived): 3.05

ClCCNCCNCCCl
pIC50 [1, 8]: 4.52 | HF ratio [2]: 29

Bis (3-ethyl-2,4-pentanedionato) (N,N'-bis(2-chloroethyl)ethylenediamine)cobalt(III) Percholate [listing 1 of 2 here]
pIC50 ([1]; cho-derived): 3.86

Bis (3-ethyl-2,4-pentanedionato) (N,N-bis(2-chloroethyl)ethylenediamine)cobalt(III) Percholate [listing 1 of 2 here]
pIC50 ([1]; cho-derived): 5.64

CCNCCNCC
pIC50 [1, 8]: 2.62 | HF ratio [2]: 0.7

Bis (3-methyl-2,4-pentanedionato) (N,N'-bis(2-chloroethyl)ethylenediamine)cobalt(III) Percholate [listing 1 of 2 here]
pIC50 ([1]; cho-derived): 3.19

Bis (2,4-pentanedionato) (N,N-bis(2-chloroethyl)ethylenediamine)cobalt(III) Percholate [listing 1 of 2 here]
CT10 (UV4): 0.64 µM·h | HF ratio [2]: 64 | Ratio [3]: 1.9

Bis (3-chlorol-2,4-pentanedionato) (N,N-bis(2-chloroethyl)ethylenediamine)cobalt(III) Percholate [listing 1 of 2 here]
pIC50 ([1]; cho-derived): 4.59

Bis (2,4-pentanedionato) (N,N'-bis(2-chloroethyl)ethylenediamine)cobalt(III) Percholate [listing 2 of 2 here]
CT10 (UV4): 21500 µM·h | HF ratio [2]: 14 | Ratio [3]: 1.6

Bis (2,4-pentanedionato) (N,N-diethylethylenediamine)cobalt(III) Percholate [listing 1 of 2 here]
pIC50 ([1]; cho-derived): 4.47

Bis (3-n-propyl-2,4-pentanedionato) (N,N-bis(2-chloroethyl)ethylenediamine)cobalt(III) Percholate [listing 1 of 2 here]
pIC50 ([1]; cho-derived): 4.73

Bis (2,4-pentanedionato) (N,N'-bis(2-diethylethylenediamine)cobalt(III) Percholate [listing 1 of 2 here]
pIC50 [4]: < 2.30

Bis (3-n-propyl-2,4-pentanedionato) (N,N-bis(2-chloroethyl)ethylenediamine)cobalt(III) Percholate [listing 2 of 2 here]
pIC50 ([1]; cho-derived): 5.87

Bis (3-chlorol-2,4-pentanedionato) (N,N-bis(2-chloroethyl)ethylenediamine)cobalt(III) Percholate [listing 2 of 2 here]
HF ratio [2]: 13

Bis (2,4-pentanedionato) (N,N-diethylethylenediamine)cobalt(III) Percholate [listing 2 of 2 here]
HF ratio [2]: 0.9

CCN(CC)CCN
pIC50 [1, 8]: 1.72 | HF ratio [2]: 0.99

O=[N+]([O-])c1nccn1CC(O)CNCCBr (stereo not given)
pIC50 [1, 8]: 3.84 | CT10 [5]: 6600 µM·h | HF ratio [2]: 5.9 | Ratio [6]: 50

Bis (3-methyl-2,4-pentanedionato) (N,N-bis(2-chloroethyl)ethylenediamine)cobalt(III) Percholate [listing 1 of 2 here]
pIC50 ([1]; cho-derived): 5.34

Bis (3-methyl-2,4-pentanedionato) (N,N-bis(2-chloroethyl)ethylenediamine)cobalt(III) Percholate [listing 2 of 2 here]
CT10 (UV4): 2.4 µM·h | HF ratio [2]: 48 | Ratio [3]: 20

Bis (3-ethyl-2,4-pentanedionato) (N,N'-bis(2-chloroethyl)ethylenediamine)cobalt(III) Percholate [listing 2 of 2 here]
HF ratio [2]: 4.8

Bis (2,4-pentanedionato) (N,N'-bis(2-diethylethylenediamine)cobalt(III) Percholate [listing 2 of 2 here]
HF ratio [7]: Nontoxic

Bis (3-ethyl-2,4-pentanedionato) (N,N-bis(2-chloroethyl)ethylenediamine)cobalt(III) Percholate [listing 2 of 2 here]
CT10 (UV4): 0.51 µM·h | HF ratio [2]: 20 | Ratio [3]: 4.9

Bis (3-methyl-2,4-pentanedionato) (N,N'-bis(2-chloroethyl)ethylenediamine)cobalt(III) Percholate [listing 2 of 2 here]
CT10 (UV4): > 2720 µM·h | HF ratio [2]: 2.7 | Ratio [3]: > 1

Bis (2,4-pentanedionato) (N,N-bis(2-chloroethyl)ethylenediamine)cobalt(III) Percholate [listing 2 of 2 here]
pIC50 ([1]; cho-derived): 5.51
